Test results as given in ChEMBL document CHEMBL4152257, “Discovery of novel β-carboline/acylhydrazone hybrids as potent antitumor agents and overcome drug resistance” (Eur J Med Chem, 2018).

Key:
Mus musculus = assay: Toxicity in athymic nude Balb/C mouse xenografted with human H460 cells assessed as body weight loss at 100 mg/kg, po administered 3 times per week measured every 2 days; assay type: organism-based; details: in vivo, 48 h
Method in brief: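 Nude mice, 5-to-6-week-old females, given 5 × 10^6 H460 cells sc in right flank in HBSS; at 100 mm3 tumour volume randomized, 6 per group. Vehicle; oral 100 mg/kg three times weekly; or ip 30 mg/kg once weekly. Toxicity signs and mortality observed daily; body weight measured every 2 days.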

NCI/ADR-RES = assay: Induction of apoptosis in human MCF7/ADR cells assessed as necrotic cells at 10 uM after 48 hrs by annexin V-FITC/PI dual staining based flow cytometry (reference value: 2.43%); assay type: functional
MCF7 = assay: Induction of apoptosis in human MCF7 cells assessed as viable cells at 10 uM after 48 hrs by annexin V-FITC/PI dual staining based flow cytometry (reference value: 77.8%); assay type: functional; details: MCF7, 48 h, read-out: Activity

N#Cc1ccc(COc2cccc(/C=N/NC(=O)c3cc4c(cn3)[nH]c3ccccc34)c2)cc1 was tested, and the Activity (Mus musculus) was less than 5%, the Activity (NCI/ADR-RES) was 6.4% and the viability at 10 µM (MCF7) was 66.6%.
